{
  "source": "ChEMBL document CHEMBL1255462",
  "about": "“Antiviral activity of a small-molecule inhibitor of filovirus infection” (Antimicrob Agents Chemother, 2010)",
  "key": {"[1]": {"assay": "Cytotoxicity against human PBMC after 72 hrs", "format": "cell-based", "settings": "PBMC (peripheral blood mononuclear cells)"}, "Ebolavirus [2]": {"tested_on": "Ebolavirus", "assay": "Antiviral activity against Ebola-like viruses infected in C57BL/6 mouse assessed as serum aspartate aminotransferase at 10 mg/kg, ip after 24 hrs measured on 2 days postinfection", "format": "functional", "settings": "route intraperitoneal", "method_in_brief": "(§1)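 C57BL/6 mice received 10 mg/kg i.p. in saline, or vehicle, 24 h postinfection. Five mice per group were sacrificed on days 2, 4 and 6. Serum was frozen at -70°C until all samples were collected, then assayed for ALT, AST and ALP (U/liter). Values are group means compared with vehicle.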"}, "Mus musculus [3]": {"tested_on": "Mus musculus", "assay": "Toxicity in Ebola-like viruses infected in C57BL/6 mouse spleen assessed as mild lymphocytolysis at 10 mg/kg, ip single dose measured after 4 days", "format": "organism-based", "design": "dose 10 mg/kg, route intraperitoneal", "settings": "in vivo, 96 h"}, "[4]": {"assay": "Antiviral activity against Lake Victoria marburgvirus - Ravn in overnight pretreated african green monkey Vero E6 cells at 25 uM after 48 hrs by standard virus yield reduction assay", "format": "functional", "design": "scale not given: the % may be the effect or the level left"}, "[5]": {"assay": "Cytotoxicity against human A549 cells after 72 hrs", "format": "cell-based", "method_in_brief": "(§2)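 Confluent monolayers were treated in triplicate with serially diluted compound at 0.0018 to 320 µM for 72 h. Viability was read by CellTiter Glo luminescence, and CC50 was determined.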"}, "Ebolavirus [6]": {"tested_on": "Ebolavirus", "assay": "Antiviral activity against Zaire ebolavirus expressing GFP in african green monkey Vero E6 cells at >=0.8 uM after 48 hrs by standard plaque assay", "format": "functional"}, "[7]": {"assay": "Cytotoxicity against MDCK cells after 72 hrs", "format": "cell-based, Canis lupus familiaris", "settings": "dog", "method_in_brief": "as §2"}, "Ebolavirus [8]": {"tested_on": "Ebolavirus", "assay": "Antiviral activity against Ebola-like viruses infected in C57BL/6 mouse assessed as serum alkaline phosphatase at 10 mg/kg, ip after 24 hrs measured on 6 days postinfection", "format": "functional", "settings": "route intraperitoneal", "method_in_brief": "as §1"}, "[9]": {"assay": "Cytotoxicity against human Hep2 cells after 72 hrs", "format": "cell-based, HEp-2", "method_in_brief": "as §2"}, "Ebolavirus [10]": {"tested_on": "Ebolavirus", "assay": "Antiviral activity against Ebola-like viruses infected in C57BL/6 mouse spleen assessed as reduction in viral burden at 10 mg/kg, ip single dose", "format": "functional", "settings": "route intraperitoneal"}, "Mus musculus [11]": {"tested_on": "Mus musculus", "assay": "Toxicity in Ebola-like viruses infected in C57BL/6 mouse assessed as mild hepatitis with hepatocellular necrosis at 10 mg/kg, ip single dose measured after 4 days", "format": "organism-based", "design": "dose 10 mg/kg, route intraperitoneal", "settings": "in vivo, 96 h"}, "Marburgvirus [12]": {"tested_on": "Marburgvirus", "assay": "Antiviral activity against Marburgvirus infected in BALB/C mouse assessed as protection against virus challenge at 5 mg/kg, ip administered 1 day postinfection", "format": "functional", "settings": "route intraperitoneal", "method_in_brief": "(§3)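 Compound given once i.p. in 0.9% saline at day 1 postinfection, with vehicle-treated controls. Health and mortality recorded twice daily for 14 days. Animals surviving 14 days were scored as protected, and survival curves were compared by Kaplan-Meier analysis.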"}, "Ebolavirus [13]": {"tested_on": "Ebolavirus", "assay": "Antiviral activity against Sudan ebolavirus expressing GFP in african green monkey Vero E6 cells after 48 hrs by standard plaque assay", "format": "functional, cell-based", "settings": "Orthoebolavirus"}, "[14]": {"assay": "Antiviral activity against Lake Victoria marburgvirus - Ci67 in overnight pretreated african green monkey Vero E6 cells after 48 hrs by standard virus yield reduction assay", "format": "functional"}, "[15]": {"assay": "Antiviral activity against Lake Victoria marburgvirus - Ci67 in overnight pretreated african green monkey Vero E6 cells at 10 uM after 48 hrs by standard virus yield reduction assay", "format": "functional", "design": "scale not given: the % may be the effect or the level left"}, "Ebolavirus [16]": {"tested_on": "Ebolavirus", "assay": "Antiviral activity against Ebola-like viruses infected in C57BL/6 mouse assessed as serum alkaline phosphatase at 10 mg/kg, ip after 24 hrs measured on 4 days postinfection", "format": "functional", "settings": "route intraperitoneal", "method_in_brief": "as §1"}, "[17]": {"assay": "Antiviral activity against Lake Victoria marburgvirus - Ravn in overnight pretreated african green monkey Vero E6 cells after 48 hrs by standard virus yield reduction assay", "format": "functional, cell-based", "settings": "Kenya, 1987, Vero"}, "Ebolavirus [18]": {"tested_on": "Ebolavirus", "assay": "Antiviral activity against Ebola-like viruses infected in C57BL/6 mouse assessed as serum alanine aminotransferase at 10 mg/kg, ip after 24 hrs measured on 6 days postinfection", "format": "functional", "settings": "route intraperitoneal", "method_in_brief": "as §1"}, "Ebolavirus [19]": {"tested_on": "Ebolavirus", "assay": "Antiviral activity against Zaire ebolavirus expressing GFP in african green monkey Vero E6 cells after 48 hrs by standard plaque assay", "format": "functional, cell-based"}, "Ebolavirus [20]": {"tested_on": "Ebolavirus", "assay": "Antiviral activity against Ebola-like viruses infected in C57BL/6 mouse assessed as serum alkaline phosphatase at 10 mg/kg, ip after 24 hrs measured on 2 days postinfection", "format": "functional", "settings": "route intraperitoneal", "method_in_brief": "as §1"}, "Ebolavirus [21]": {"tested_on": "Ebolavirus", "assay": "Antiviral activity against Ebola-like viruses infected in C57BL/6 mouse assessed as serum aspartate aminotransferase at 10 mg/kg, ip after 24 hrs measured on 4 days postinfection", "format": "functional", "settings": "route intraperitoneal", "method_in_brief": "as §1"}, "Marburgvirus [22]": {"tested_on": "Marburgvirus", "assay": "Antiviral activity against Marburgvirus infected in BALB/C mouse assessed as protection against virus challenge at 10 mg/kg, ip measured for 14 days", "format": "functional, organism-based", "design": "dose 10 mg/kg", "method_in_brief": "as §3"}, "[23]": {"assay": "Cytotoxicity against human HEK293 cells after 72 hrs", "format": "cell-based", "method_in_brief": "as §2"}, "Ebolavirus [24]": {"tested_on": "Ebolavirus", "assay": "Antiviral activity against Ebola-like viruses infected in C57BL/6 mouse liver assessed as reduction in viral burden at 10 mg/kg, ip single dose", "format": "functional", "settings": "route intraperitoneal"}, "Ebolavirus [25]": {"tested_on": "Ebolavirus", "assay": "Antiviral activity against Ebola-like viruses infected in C57BL/6 mouse assessed as serum alanine aminotransferase at 10 mg/kg, ip after 24 hrs measured on 2 days postinfection", "format": "functional", "settings": "route intraperitoneal", "method_in_brief": "as §1"}, "Ebolavirus [26]": {"tested_on": "Ebolavirus", "assay": "Antiviral activity against Ebola-like viruses infected in C57BL/6 mouse kidney assessed as reduction in viral burden at 10 mg/kg, ip single dose", "format": "functional", "settings": "route intraperitoneal"}, "Ebolavirus [27]": {"tested_on": "Ebolavirus", "assay": "Antiviral activity against Ebola-like viruses infected in C57BL/6 mouse assessed as serum alanine aminotransferase at 10 mg/kg, ip after 24 hrs measured on 4 days postinfection", "format": "functional", "settings": "route intraperitoneal", "method_in_brief": "as §1"}, "Ebolavirus [28]": {"tested_on": "Ebolavirus", "assay": "Antiviral activity against Ebola-like viruses infected in C57BL/6 mouse assessed as serum aspartate aminotransferase at 10 mg/kg, ip after 24 hrs measured on 6 days postinfection", "format": "functional", "settings": "route intraperitoneal", "method_in_brief": "as §1"}, "Ebolavirus [29]": {"tested_on": "Ebolavirus", "assay": "Antiviral activity against Ebola-like viruses infected in C57BL/6 mouse assessed as increase in mouse survival at 5 mg/kg, ip single injection", "format": "functional", "settings": "route intraperitoneal", "method_in_brief": "as §3"}, "[30]": {"assay": "Cytotoxicity against african green monkey Vero E6 cells after 72 hrs", "format": "cell-based", "settings": "chlorocebus sabaeus", "method_in_brief": "as §2"}},
  "note": "Calls of active or inactive are those of the source. The calls are words filed in the database; no cut-off is given here.",
  "data": [
    {"smiles": "N=C(N)c1ccc2oc(/C=C/c3nc4cc(C(=N)N)ccc4[nH]3)cc2c1", "values": [
      {"measurement": "CC50 at 72 h", "setting": "[1]", "value": "≥ 50000", "unit": "nM"},
      {"measurement": "Activity", "setting": "Ebolavirus [2]", "value": 237, "unit": "U/L"},
      {"measurement": "Activity", "setting": "Mus musculus [3]", "value": "Toxic"},
      {"measurement": "Activity", "setting": "[4]", "value": ">99.9", "unit": "%"},
      {"measurement": "CC50 at 72 h", "setting": "[5]", "value": "≥ 50000", "unit": "nM"},
      {"measurement": "inhibition (INH)", "setting": "Ebolavirus [6]", "value": ">=0.8%"},
      {"measurement": "CC50 at 72 h", "setting": "[7]", "value": "≥ 50000", "unit": "nM"},
      {"measurement": "Activity", "setting": "Ebolavirus [8]", "value": 67, "unit": "U/L"},
      {"measurement": "CC50 at 72 h", "setting": "[9]", "value": "≥ 50000", "unit": "nM"},
      {"measurement": "log10cfu", "setting": "Ebolavirus [10]", "value": 1},
      {"measurement": "Activity", "setting": "Mus musculus [11]", "value": "Toxic"},
      {"measurement": "Activity", "setting": "Marburgvirus [12]", "value": 40, "unit": "%"},
      {"measurement": "EC50", "setting": "Ebolavirus [13]", "value": 420, "unit": "nM"},
      {"measurement": "EC90", "setting": "Ebolavirus [13]", "value": 960, "unit": "nM"},
      {"measurement": "CC50", "setting": "[14]", "value": 2500, "unit": "nM"},
      {"measurement": "Activity", "setting": "[15]", "value": ">90", "unit": "%"},
      {"measurement": "Activity", "setting": "Ebolavirus [16]", "value": 65, "unit": "U/L"},
      {"measurement": "EC50", "setting": "[17]", "value": 2500, "unit": "nM"},
      {"measurement": "Activity", "setting": "Ebolavirus [18]", "value": 87, "unit": "U/L"},
      {"measurement": "Activity", "setting": "Ebolavirus [19]", "value": "Dose-dependent effect"},
      {"measurement": "EC50", "setting": "Ebolavirus [19]; Orthoebolavirus", "value": 100, "unit": "nM"},
      {"measurement": "EC90", "setting": "Ebolavirus [19]; Orthoebolavirus", "value": 330, "unit": "nM"},
      {"measurement": "Activity", "setting": "Ebolavirus [20]", "value": 57, "unit": "U/L"},
      {"measurement": "Activity", "setting": "Ebolavirus [21]", "value": 54, "unit": "U/L"},
      {"measurement": "Activity", "setting": "Marburgvirus [22]", "value": "Active"},
      {"measurement": "CC50 at 72 h", "setting": "[23]", "value": "≥ 50000", "unit": "nM"},
      {"measurement": "log10cfu", "setting": "Ebolavirus [24]", "value": 1},
      {"measurement": "Activity", "setting": "Ebolavirus [25]", "value": 148, "unit": "U/L"},
      {"measurement": "log10cfu", "setting": "Ebolavirus [26]", "value": 1},
      {"measurement": "Activity", "setting": "Ebolavirus [27]", "value": 23, "unit": "U/L"},
      {"measurement": "Activity", "setting": "Ebolavirus [28]", "value": 207, "unit": "U/L"},
      {"measurement": "Activity", "setting": "Ebolavirus [29]", "value": 60, "unit": "%"},
      {"measurement": "CC50 at 72 h", "setting": "[30]", "value": "≥ 50000", "unit": "nM"}
    ]}
  ]
}
